ChEMBL document CHEMBL4602714, “Strategic Incorporation of Polarity in Heme-Displacing Inhibitors of Indoleamine-2,3-dioxygenase-1 (IDO1)” (ACS Med Chem Lett, 2020)

Tests used:
[1] = Intrinsic clearance in Wistar Han rat at 0.05 mg/kg, iv administered using cassette dosing by LC-MS/MS analysis; assay type: ADME, organism-based; settings: in vivo
Outline: (§1)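 Rat cassette PK: single IV dose of 0.05 mg/kg at 1 mL/kg, vehicle DMSO/PEG400/H2O 20/60/20, animals fasted. Reported values are the geometric mean of n = 2 or more.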

[2] = Unbound intrinsic clearance in human hepatocytes incubated for 120 mins by LC-MS/MS analysis; assay type: ADME, cell-based, Hepatocyte; settings: 2 h
[3] = Unbound intrinsic clearance in rat hepatocytes incubated for 120 mins by LC-MS/MS analysis; assay type: ADME, cell-based, Hepatocyte; settings: 2 h
[4] = Unbound volume of distribution in Wistar Han rat at 0.05 mg/kg, iv administered using cassette dosing by LC-MS/MS analysis; assay type: ADME, organism-based; settings: in vivo; outline: as §1
[5] = MRT in Wistar Han rat at 0.05 mg/kg, iv administered using cassette dosing by LC-MS/MS analysis; assay type: ADME, organism-based; settings: in vivo; outline: as §1
[6] = Intrinsic clearance in Wistar Han rat at 0.5 mg/kg, iv or 1 mg/kg, po by LC-MS/MS analysis; assay type: ADME, organism-based; settings: in vivo
Outline: (§2)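 Rat 2 × 2 PK: IV arm at 0.5 mg/kg (1 mL/kg) and PO arm at 1 mg/kg (2 mL/kg), both in DMSO/PEG400/H2O 20/60/20. Reported values are the geometric mean of n = 2 or more.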

[7] = Unbound volume of distribution in Wistar Han rat at 0.5 mg/kg, iv or 1 mg/kg, po by LC-MS/MS analysis; assay type: ADME, organism-based; settings: in vivo; outline: as §2
[8] = MRT in Wistar Han rat at 0.5 mg/kg, iv or 1 mg/kg, po by LC-MS/MS analysis; assay type: ADME, organism-based; settings: in vivo; outline: as §2
[9] = Volume of distribution in Wistar Han rat at 0.05 mg/kg, iv administered using cassette dosing by LC-MS/MS analysis; assay type: ADME, organism-based; settings: in vivo; outline: as §1
[10] = Drug metabolism in rat liver microsomes assessed as oxidation of n-propyl group at 30 uM incubated up to 45 mins in presence of NADPH by MetID based LC/MS analysis; assay type: ADME, Microsome; settings: 0.75 h
[11] = Drug metabolism in human liver microsomes assessed as oxidation of n-propyl group at 30 uM incubated up to 45 mins in presence of NADPH by MetID based LC/MS analysis; assay type: ADME, Microsome; settings: 0.75 h
[12] = Drug metabolism in human hepatocytes assessed as oxidation of n-propyl group with aryl amide bond cleavage at 30 uM incubated up to 90 mins in presence of NADPH by MetID based LC/MS analysis; assay type: ADME, cell-based, Hepatocyte; settings: 1.5 h
[13] = Clearance in Wistar Han rat at 0.05 mg/kg, iv administered using cassette dosing by LC-MS/MS analysis; assay type: ADME, organism-based; settings: in vivo; outline: as §1
[14] = Unbound clearance in Wistar Han rat at 0.05 mg/kg, iv administered using cassette dosing by LC-MS/MS analysis; assay type: ADME, organism-based; settings: in vivo; outline: as §1

| SMILES | CL [1] | CL free [2] | CL free [3] | Vdu [4] | MRT [5] | further results |
| --- | --- | --- | --- | --- | --- | --- |
| O=C(Nc1ccc(C2(C(=O)Nc3ccc(F)cc3)COC2)cc1)c1cccc(Cl)c1 | 1600 mL/min/kg | 420 mL/min/kg | 250 mL/min/kg | 420 L/kg | 4.8 h | – |
| O=C(Nc1ccc([C@]2(C(=O)Nc3ccc(F)cc3)C[C@@H](O)C2)cc1)c1cccc(Cl)c1 | 590 mL/min/kg | 350 mL/min/kg | < 280 mL/min/kg | 99 L/kg | 3.2 h | – |
| CCCNC(=O)C1(c2ccc(NC(=O)c3ccc(F)c(C)c3)cc2)CCC1 | – | 560 mL/min/kg | 6200 mL/min/kg | – | – | – |
| O=C(Nc1ccc(C2(C(=O)Nc3ccc(F)cc3)COC2)nc1)c1cccc(Cl)c1 | – | < 44 mL/min/kg | < 84 mL/min/kg | – | 3.2 h | – |
| O=C(Nc1ccc(C2(C(=O)Nc3ccc(F)cc3)CCC2)cn1)c1cccc(Cl)c1 | – | 1300 mL/min/kg | 830 mL/min/kg | – | – | CL [6]: 4500 mL/min/kg; Vdu [7]: 2200 L/kg; MRT [8]: 5 h |

More lines, main results first:

| CL [1] | CL free [2] | CL free [3] | Vdu [4] | MRT [5] | SMILES | further results |
| --- | --- | --- | --- | --- | --- | --- |
| 6000 mL/min/kg | 2000 mL/min/kg | 2000 mL/min/kg | 1100 L/kg | 4.3 h | O=C(Nc1ccc(C2(C(=O)Nc3ccc(F)cc3)CCC2)cc1)c1cccc(Cl)c1 | – |
| – | 390 mL/min/kg | 1700 mL/min/kg | – | – | O=C(Nc1ccc(C2(C(=O)NC3CCOCC3)CCC2)cc1)c1cccc(Cl)c1 | – |
| – | 1900 mL/min/kg | 500 mL/min/kg | – | – | O=C(Nc1ccc(C2(C(=O)Nc3ccc(Cl)nc3)CCC2)cc1)c1cccc(Cl)c1 | – |
| – | 870 mL/min/kg | 7200 mL/min/kg | 180 L/kg | 0.7 h | CCCNC(=O)C1(c2ccc(NC(=O)c3cccc(Cl)c3)cc2)CCC1 | Vd [9]: 4.9 L/kg; Drug metabolism [10]: Metabolite_Detected; Drug metabolism [11]: Metabolite_Detected; Drug metabolism [12]: Metabolite_Detected; clearance [13]: 110 mL/min/kg; CL free [14]: 4100 mL/min/kg |
